Source: ChEMBL document CHEMBL4177600, “Identification of novel PI3K inhibitors through a scaffold hopping strategy” (Bioorg Med Chem Lett, 2017)
Values after ≈ are worked out from the molar mass of the structure shown.

Assays:
[1] = target: PI3-kinase p110-alpha/p85-alpha (Homo sapiens, UniProt P42336); test: Inhibition of full-length human P110alpha (1 to 1068 residues)/N-terminal GST-fused p85alpha (1 to 724 residues) expressed in baculovirus expression system by ADP Hunter assay; conditions: read-out: Ki(app)
PI3-kinase p110-alpha/p85-alpha, sequence (P27986 whole entry, the tested form may be a part): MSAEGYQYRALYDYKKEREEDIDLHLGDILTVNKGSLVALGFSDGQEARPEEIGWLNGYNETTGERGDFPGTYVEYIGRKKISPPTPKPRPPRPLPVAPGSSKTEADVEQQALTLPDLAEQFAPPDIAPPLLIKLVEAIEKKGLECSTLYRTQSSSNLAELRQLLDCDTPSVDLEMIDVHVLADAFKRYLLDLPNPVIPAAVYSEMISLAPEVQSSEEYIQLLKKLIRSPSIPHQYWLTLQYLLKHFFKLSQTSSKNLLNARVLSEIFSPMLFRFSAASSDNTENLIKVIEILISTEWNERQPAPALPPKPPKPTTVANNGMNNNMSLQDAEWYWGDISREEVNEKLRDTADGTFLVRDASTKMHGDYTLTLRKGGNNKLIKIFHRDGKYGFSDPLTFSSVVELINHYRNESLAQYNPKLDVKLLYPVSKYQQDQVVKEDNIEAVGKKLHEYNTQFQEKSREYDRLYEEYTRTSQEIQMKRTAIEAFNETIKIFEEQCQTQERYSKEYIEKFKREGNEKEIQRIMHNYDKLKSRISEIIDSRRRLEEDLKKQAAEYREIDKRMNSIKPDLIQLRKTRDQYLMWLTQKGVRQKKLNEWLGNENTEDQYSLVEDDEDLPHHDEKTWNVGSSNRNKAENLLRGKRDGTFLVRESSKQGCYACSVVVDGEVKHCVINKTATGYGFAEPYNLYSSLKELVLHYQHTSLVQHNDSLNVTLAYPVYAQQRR
PI3-kinase p110-alpha/p85-alpha, sequence (P42336 whole entry, the tested form may be a part): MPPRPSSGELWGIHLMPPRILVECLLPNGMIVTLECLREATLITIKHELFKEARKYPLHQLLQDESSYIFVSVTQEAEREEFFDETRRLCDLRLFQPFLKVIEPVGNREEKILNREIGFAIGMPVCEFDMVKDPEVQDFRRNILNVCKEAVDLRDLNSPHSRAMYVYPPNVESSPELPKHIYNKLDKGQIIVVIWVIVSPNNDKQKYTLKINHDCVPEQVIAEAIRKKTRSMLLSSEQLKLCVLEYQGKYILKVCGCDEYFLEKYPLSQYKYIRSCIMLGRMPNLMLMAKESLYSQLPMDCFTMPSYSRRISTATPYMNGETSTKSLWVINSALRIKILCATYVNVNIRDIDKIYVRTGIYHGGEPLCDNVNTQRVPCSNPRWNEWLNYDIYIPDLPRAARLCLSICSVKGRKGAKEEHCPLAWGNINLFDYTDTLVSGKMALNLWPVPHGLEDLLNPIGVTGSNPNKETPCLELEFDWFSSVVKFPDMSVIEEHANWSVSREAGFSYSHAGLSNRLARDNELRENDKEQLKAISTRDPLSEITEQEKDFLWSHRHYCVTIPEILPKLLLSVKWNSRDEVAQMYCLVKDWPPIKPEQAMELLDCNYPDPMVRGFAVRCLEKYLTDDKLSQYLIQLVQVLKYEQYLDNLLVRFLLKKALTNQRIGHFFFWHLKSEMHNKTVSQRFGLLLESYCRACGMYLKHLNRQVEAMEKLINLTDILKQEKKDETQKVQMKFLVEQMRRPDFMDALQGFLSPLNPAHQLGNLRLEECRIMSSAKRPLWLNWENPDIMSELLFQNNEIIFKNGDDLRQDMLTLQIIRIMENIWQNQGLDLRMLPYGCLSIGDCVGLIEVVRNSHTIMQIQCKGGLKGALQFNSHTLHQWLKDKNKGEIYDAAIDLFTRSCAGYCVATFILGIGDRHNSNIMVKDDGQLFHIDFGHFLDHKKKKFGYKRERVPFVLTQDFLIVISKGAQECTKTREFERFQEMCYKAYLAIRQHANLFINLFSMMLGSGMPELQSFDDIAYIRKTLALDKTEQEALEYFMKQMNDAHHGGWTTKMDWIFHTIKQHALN

[2] = AUC (infinity) in BALB-C mouse at 5 mg/kg, po by LC-MS/MS analysis; type: ADME, organism-based; set-up: dose 5 mg/kg, route oral, time infinity; conditions: in vivo
How it was run: (§1)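 BALB-C mice dosed IV (10% NMP/50% PEG300/40% saline) or PO (10% NMP/90% PEG300). Plasma sampled at 6 (IV) or 8 (PO) time points; compound measured by LC/MS/MS. Parameters from bicompartmental model fit; each value is the mean of 3 independent samples.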

[3] = Oral bioavailability in BALB-C mouse at 5 mg/kg by LC-MS/MS analysis; type: ADME, organism-based; conditions: in vivo
How it was run: (§2)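 BALB-C mice dosed IV in 10% NMP/50% PEG300/40% saline or PO in 10% NMP/90% PEG300. Plasma sampled at 6 (IV) or 8 (PO) time points and quantified by LC/MS/MS. Parameters come from a bicompartmental model fit; values are means of 3 independent samples. Plasma levels were compared with AKT-P EC50 from U2OS cells converted to ng/ml.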

[4] = AUC (infinity) in BALB-C mouse at 5 mg/kg, iv by LC-MS/MS analysis; type: ADME, organism-based; set-up: dose 5 mg/kg, time infinity, route intravenous; conditions: in vivo; how it was run: as §1
[5] = Volume of distribution in BALB-C mouse at 5 mg/kg, iv by LC-MS/MS analysis; type: ADME, organism-based; conditions: in vivo; how it was run: as §2
[6] = Clearance in BALB-C mouse at 5 mg/kg, iv by LC-MS/MS analysis; type: ADME, organism-based; conditions: in vivo
How it was run: (§3)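 Mice (BALB-C) given IV dose in 10% NMP/50% PEG300/40% saline; plasma sampled at 6 times, levels by LC/MS/MS.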

[7] = Permeability of the compound at 300 uL after 5 hrs by PAMPA; type: ADME; conditions: read-out: permeability
How it was run: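 Pre-coated PAMPA plates with a tri-layer phospholipid membrane. Donor held compound in PBS at the highest concentration soluble in PBS; acceptor was PBS. Incubated 5 h at room temperature, with propranolol and sorafenib (10 µM) as high and low permeability controls. Donor and acceptor concentrations measured by LC-MS/MS; Pe (10^-6 cm/s) calculated from acceptor/equilibrium concentrations, 0.3 cm² area and well volumes.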

Mus musculus [8] = test: Time at which plasma concentration stays above cellular EC50 for inhibition of AKT phosphorylation in BALB-C mouse at 5 mg/kg, po measured up to 24 hrs by LC-MS/MS analysis; type: organism-based; conditions: in vivo; how it was run: as §2
[9] = target: Serine/threonine-protein kinase mTOR (Homo sapiens, UniProt P42345); test: Inhibition of recombinant human GST-tagged mTOR catalytic domain (1360 to 2549 residues) expressed in baculovirus expression system by AlexaFluor647-labeled kinase tracer 314 based LanthaScreen assay
[10] = target: Tyrosine-protein kinase JAK2 (Homo sapiens) (UniProt O60674); test: Inhibition of recombinant human N-terminal GST/His6-tagged JAK2 (P717 to G1132 residues) expressed in Sf9 insect cells at 1 uM using TRK-C-derived peptide as substrate by filter binding method relative to control
Tyrosine-protein kinase JAK2 (Homo sapiens), sequence (O60674 whole entry, the tested form may be a part): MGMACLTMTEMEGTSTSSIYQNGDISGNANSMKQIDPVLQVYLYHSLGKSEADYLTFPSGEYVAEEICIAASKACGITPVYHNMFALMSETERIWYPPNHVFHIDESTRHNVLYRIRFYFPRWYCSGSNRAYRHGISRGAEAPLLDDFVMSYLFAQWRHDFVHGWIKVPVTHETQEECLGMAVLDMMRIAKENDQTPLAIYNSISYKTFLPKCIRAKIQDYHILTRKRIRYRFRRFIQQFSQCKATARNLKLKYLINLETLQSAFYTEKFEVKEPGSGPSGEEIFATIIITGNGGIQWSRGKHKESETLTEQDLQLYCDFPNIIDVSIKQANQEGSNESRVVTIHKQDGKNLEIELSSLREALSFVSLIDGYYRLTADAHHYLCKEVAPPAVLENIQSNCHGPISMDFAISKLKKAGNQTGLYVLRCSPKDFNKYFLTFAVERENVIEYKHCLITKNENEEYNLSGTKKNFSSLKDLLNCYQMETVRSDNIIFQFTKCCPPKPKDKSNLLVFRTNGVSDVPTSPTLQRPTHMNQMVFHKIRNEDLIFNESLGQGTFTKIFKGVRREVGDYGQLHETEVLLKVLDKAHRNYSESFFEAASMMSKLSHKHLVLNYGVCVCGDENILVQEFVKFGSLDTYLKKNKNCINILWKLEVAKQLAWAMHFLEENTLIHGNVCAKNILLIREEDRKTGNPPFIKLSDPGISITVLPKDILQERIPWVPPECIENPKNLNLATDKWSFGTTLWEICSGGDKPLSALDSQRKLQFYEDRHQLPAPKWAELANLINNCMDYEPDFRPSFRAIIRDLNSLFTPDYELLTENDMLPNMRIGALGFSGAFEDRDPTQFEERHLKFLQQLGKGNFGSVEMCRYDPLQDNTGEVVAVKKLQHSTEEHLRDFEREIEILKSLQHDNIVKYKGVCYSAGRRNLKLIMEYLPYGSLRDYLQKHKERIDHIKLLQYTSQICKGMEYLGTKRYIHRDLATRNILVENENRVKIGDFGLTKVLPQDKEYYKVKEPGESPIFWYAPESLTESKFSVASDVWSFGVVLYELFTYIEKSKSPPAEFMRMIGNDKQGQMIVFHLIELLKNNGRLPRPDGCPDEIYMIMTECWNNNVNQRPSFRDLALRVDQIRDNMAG
How it was run: (§4)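 Kinase panel of 24 enzymes, each tested at 1 µM; percent inhibition reported as the average of two independent data points.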

[11] = target: Serine/threonine-protein kinase PAK 1 (Homo sapiens) (UniProt Q13153); test: Inhibition of recombinant human N-terminal GST/His6-tagged PAK1 (M1 to H545 residues) expressed in Sf9 insect cells at 1 uM using tetra(LRRWSLG) as substrate by filter binding method relative to control
Serine/threonine-protein kinase PAK 1 (Homo sapiens), sequence (Q13153 whole entry, the tested form may be a part): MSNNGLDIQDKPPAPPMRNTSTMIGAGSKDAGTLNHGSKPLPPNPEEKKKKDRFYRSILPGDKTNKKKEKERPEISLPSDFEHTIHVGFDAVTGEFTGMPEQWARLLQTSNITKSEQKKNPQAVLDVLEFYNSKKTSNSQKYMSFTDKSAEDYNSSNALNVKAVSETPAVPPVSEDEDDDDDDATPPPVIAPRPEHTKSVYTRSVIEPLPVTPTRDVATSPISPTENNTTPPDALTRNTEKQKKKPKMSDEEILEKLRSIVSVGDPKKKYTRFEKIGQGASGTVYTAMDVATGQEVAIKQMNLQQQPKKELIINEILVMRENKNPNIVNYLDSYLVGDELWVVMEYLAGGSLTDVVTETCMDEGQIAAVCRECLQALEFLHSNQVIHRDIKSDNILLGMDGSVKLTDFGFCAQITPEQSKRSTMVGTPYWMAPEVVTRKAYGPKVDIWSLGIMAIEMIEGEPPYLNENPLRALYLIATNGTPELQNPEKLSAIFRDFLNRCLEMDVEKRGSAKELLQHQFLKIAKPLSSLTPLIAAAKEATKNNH
How it was run: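 Single-point screen at 1 µM in a 24-kinase panel run externally; each value is the average of two independent data points. The detailed assay conditions are given only on the provider's site.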

[12] = target: Mast/stem cell growth factor receptor Kit (Homo sapiens) (UniProt P10721); test: Inhibition of recombinant human N-terminal GST/His6-tagged KIT (T544 to V976 residues) expressed in Sf9 insect cells at 1 uM using TRK-C-derived peptide as substrate by filter binding method relative to control; how it was run: as §4
Mast/stem cell growth factor receptor Kit (Homo sapiens), sequence (P10721 whole entry, the tested form may be a part): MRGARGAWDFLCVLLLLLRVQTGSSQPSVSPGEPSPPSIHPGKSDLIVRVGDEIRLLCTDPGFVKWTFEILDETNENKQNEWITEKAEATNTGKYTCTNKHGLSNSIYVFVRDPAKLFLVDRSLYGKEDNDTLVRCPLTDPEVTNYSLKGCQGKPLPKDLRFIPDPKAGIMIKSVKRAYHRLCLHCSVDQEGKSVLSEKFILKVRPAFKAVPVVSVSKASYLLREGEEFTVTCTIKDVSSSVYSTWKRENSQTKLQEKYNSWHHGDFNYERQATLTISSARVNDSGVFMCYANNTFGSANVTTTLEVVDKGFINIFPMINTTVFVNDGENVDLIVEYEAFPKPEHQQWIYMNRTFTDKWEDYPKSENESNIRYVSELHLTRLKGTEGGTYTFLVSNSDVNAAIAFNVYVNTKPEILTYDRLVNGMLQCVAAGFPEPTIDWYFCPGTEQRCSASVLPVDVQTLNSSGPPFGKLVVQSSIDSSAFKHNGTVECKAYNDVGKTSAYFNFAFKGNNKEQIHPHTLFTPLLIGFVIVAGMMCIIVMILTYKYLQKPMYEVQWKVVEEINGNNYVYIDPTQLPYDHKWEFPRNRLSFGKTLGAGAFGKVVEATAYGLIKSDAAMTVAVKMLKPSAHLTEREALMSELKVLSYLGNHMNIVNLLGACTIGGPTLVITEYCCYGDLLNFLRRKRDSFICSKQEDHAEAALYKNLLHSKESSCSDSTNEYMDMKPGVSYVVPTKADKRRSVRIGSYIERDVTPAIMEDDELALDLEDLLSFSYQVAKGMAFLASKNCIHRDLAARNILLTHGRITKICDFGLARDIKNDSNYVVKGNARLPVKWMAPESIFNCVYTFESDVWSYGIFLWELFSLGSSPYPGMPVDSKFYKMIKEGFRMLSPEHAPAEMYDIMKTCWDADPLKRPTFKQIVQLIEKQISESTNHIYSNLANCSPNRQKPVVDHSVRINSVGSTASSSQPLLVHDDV

[13] = Tmax in BALB-C mouse at 5 mg/kg, po by LC-MS/MS analysis; type: ADME, organism-based; conditions: in vivo; how it was run: as §2
Mus musculus [14] = test: Clearance in BALB-C mouse at 5 mg/kg, iv by LC-MS/MS analysis relative to hepatic blood flow; type: ADME, organism-based; conditions: in vivo
[15] = Half-life in BALB-C mouse at 5 mg/kg, iv by LC-MS/MS analysis; type: ADME, organism-based; conditions: in vivo; how it was run: as §1
[16] = target: T1, Serine/threonine-protein kinase Chk1 (Homo sapiens) (UniProt O14757); test: Inhibition of recombinant human N-terminal GST/HIS6-tagged CHK1 (M1 to T476 residues) expressed in baculovirus infected Sf9 insect cells at 1 uM using S6 peptide as substrate by fliter binding assay relative to control; how it was run: as §4
T1 sequence (whole entry): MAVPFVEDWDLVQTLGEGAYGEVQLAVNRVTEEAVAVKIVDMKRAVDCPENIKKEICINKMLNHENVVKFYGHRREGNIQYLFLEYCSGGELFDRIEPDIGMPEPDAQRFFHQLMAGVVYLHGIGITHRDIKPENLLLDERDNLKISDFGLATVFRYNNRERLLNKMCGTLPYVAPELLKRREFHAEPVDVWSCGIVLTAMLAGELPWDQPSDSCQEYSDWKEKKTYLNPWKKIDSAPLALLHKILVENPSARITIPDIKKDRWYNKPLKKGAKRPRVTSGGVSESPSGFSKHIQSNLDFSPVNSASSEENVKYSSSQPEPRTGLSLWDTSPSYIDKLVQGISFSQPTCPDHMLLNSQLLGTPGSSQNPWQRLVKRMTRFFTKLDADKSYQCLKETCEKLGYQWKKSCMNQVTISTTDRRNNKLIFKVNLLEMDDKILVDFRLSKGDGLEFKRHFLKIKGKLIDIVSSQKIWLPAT

[17] = target: Casein kinase I isoform alpha (Homo sapiens) (UniProt P48729); test: Inhibition of recombinant human N-terminal GST/HIS6-tagged CK1alpha (M1 to F365 residues) expressed in Sf9 insect cells at 1 uM using casein as substrate by fliter binding assay relative to control; how it was run: as §4
Casein kinase I isoform alpha (Homo sapiens), sequence (P48729 2-337 limits assumed): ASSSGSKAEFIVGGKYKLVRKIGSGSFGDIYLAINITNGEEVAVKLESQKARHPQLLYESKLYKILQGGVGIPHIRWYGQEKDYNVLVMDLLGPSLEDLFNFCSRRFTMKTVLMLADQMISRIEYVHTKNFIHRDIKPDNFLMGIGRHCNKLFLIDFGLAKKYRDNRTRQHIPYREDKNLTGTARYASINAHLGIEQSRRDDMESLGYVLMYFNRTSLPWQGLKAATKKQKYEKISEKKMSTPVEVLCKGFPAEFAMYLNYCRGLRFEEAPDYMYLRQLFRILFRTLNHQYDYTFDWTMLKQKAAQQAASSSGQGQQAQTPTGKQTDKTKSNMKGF

[18] = Half-life in BALB-C mouse at 10 mg/kg, po by LC-MS/MS analysis; type: ADME, organism-based; conditions: in vivo; how it was run: as §1
U2OS = test: Inhibition of AKT phosphorylation in human U2OS cells
[19] = AUC (infinity) in BALB-C mouse at 10 mg/kg, po by LC-MS/MS analysis; type: ADME, organism-based; set-up: dose 10 mg/kg, time infinity, route oral; conditions: in vivo; how it was run: as §1
[20] = Volume of distribution in BALB-C mouse at 3 mg/kg, iv by LC-MS/MS analysis; type: ADME, organism-based; conditions: in vivo; how it was run: as §2
[21] = Cmax in BALB-C mouse at 9 mg/kg, po by LC-MS/MS analysis; type: ADME, organism-based; set-up: dose 9 mg/kg, route oral; conditions: in vivo; how it was run: as §1
[22] = AUC (infinity) in BALB-C mouse at 3 mg/kg, iv by LC-MS/MS analysis; type: ADME, organism-based; set-up: dose 3 mg/kg, time infinity, route intravenous; conditions: in vivo; how it was run: as §1
[23] = Clearance in BALB-C mouse at 3 mg/kg, iv by LC-MS/MS analysis; type: ADME, organism-based; conditions: in vivo; how it was run: as §3

| Ki [1] [nM] | AUC(0-inf) [4] [ng·h/mL] | Vd [5] [L/kg] | clearance [6] [mL/min/kg] | Papp at 5 h [7] [×10⁻⁶ cm/s] | IC50 [9] [nM] | inhibition [10] [%] | inhibition [11] [%] | inhibition [12] [%] | CL (Mus musculus [14]) [%] | half-life [15] [h] | inhibition [16] [%] | inhibition [17] [%] | SMILES | further results |
| --- | --- | --- | --- | --- | --- | --- | --- | --- | --- | --- | --- | --- | --- | --- |
| 5.5 | 7730 | 1.61 | 10.8 | 0.69 | 8170 | < 25 | < 25 | < 25 | < 50 | 1.81 | < 25 | < 25 | CS(=O)(=O)N1CCN(Cc2nc3c(N4CCOCC4)nc(-c4cnc(N)nc4)c(Cl)n3n2)CC1 | AUC(0-inf) [2]: 5650 ng·h/mL; bioavailability [3]: 73.1%; Time (Mus musculus [8]): > 12 h; Tmax [13]: 1 h |
| 1.52 |  |  |  | 3.54 |  | < 25 | < 25 | < 25 |  |  | < 25 | < 25 | CS(=O)(=O)N1CCN(Cc2cn3nc(-c4cnc(N)nc4)nc(N4CCOCC4)c3n2)CC1 |  |
| 1 | 2660 | 2 | 35.5 | 1.92 |  | < 25 | < 25 | < 25 | < 50 | 0.26 | < 25 | < 25 | CS(=O)(=O)N1CCN(Cc2nc3c(N4CCOCC4)nc(-c4cnc(N)nc4)cn3n2)CC1 | half-life [18]: 5.28 h; EC50 (U2OS): 0.04138 µg/mL (≈ 0.0872 µM); AUC(0-inf) [19]: 4690 ng·h/mL |
| 0.99 |  |  |  | 0.93 | 1700 | < 25 | < 25 | < 25 |  |  | < 25 | < 25 | CS(=O)(=O)N1CCN(Cc2cc3c(N4CCOCC4)nc(-c4cnc(N)nc4)cn3n2)CC1 | Vd [20]: 0.6 L/kg; Cmax [21]: 938 ng/mL; AUC(0-inf) [22]: 5820 ng·h/mL; clearance [23]: 10.8 mL/min/kg |
